Columns and labels:
Cannabinoid receptor 2 [1] = target: T1, Cannabinoid receptor 2 (Homo sapiens, UniProt P34972); experiment: Agonist activity at human CB2 receptor expressed in CHOK1 cells assessed as inhibition of forskolin-induced cAMP production treated 15 mins before forskolin challenge measured after 1 hr by HTRF assay relative to control; format: functional, cell-based; conditions: CHO-K1
In short: (§1)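 CHO-K1 cells (1000 per well) expressing human or rat CB1 or CB2 were preincubated with compound at room temperature for 15 min. Forskolin at EC70 was then added for a further 30 min at room temperature. cAMP was read by HTRF (d2-cAMP plus anti-cAMP-cryptate, final 1 h at room temperature). IC50 and % Emax were reported.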

Cannabinoid receptor 1 [2] = target: T2, Cannabinoid receptor 1 (Homo sapiens, UniProt P21554); experiment: Agonist activity at human CB1 receptor expressed in CHOK1 cells assessed as inhibition of forskolin-induced cAMP production treated 15 mins before forskolin challenge measured after 1 hr by HTRF assay relative to control; format: functional, cell-based; conditions: CHO-K1; in short: as §1
Rattus norvegicus [3] = experiment: Antiinflammatory activity in rat assessed as inhibition of complete Freund's adjuvant-induced paw withdrawal threshold at 30 mg/kg, sc after 60 mins (reference value: 11%); format: functional; conditions: 1 h, route subcutaneous
In short: (§2)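 Rat complete Freund's adjuvant hyperalgesia model. Compound was given subcutaneously at 10, 30 or 100 mpk. Paw withdrawal threshold was read at the 60 min timepoint and expressed as % reversal.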

Cannabinoid receptor 2 [4] = target: T1, Cannabinoid receptor 2; experiment: Agonist activity at human CB2 receptor expressed in CHOK1 cells assessed as inhibition of forskolin-induced cAMP production treated 15 mins before forskolin challenge measured after 1 hr by HTRF assay; format: functional, cell-based, CHO-K1
In short: (§3)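 CHO-K1 cells (1000 per well) expressing human or rat CB1 or CB2 were preincubated with compound for 15 min at room temperature. Forskolin was then added at its EC70 for 30 min at room temperature. cAMP was detected by HTRF (d2-cAMP plus anti-cAMP cryptate) after a final 1 h incubation at room temperature. Values are reported as IC50 with % Emax.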

Cannabinoid receptor 1 [5] = target: T2, Cannabinoid receptor 1; experiment: Agonist activity at human CB1 receptor expressed in CHOK1 cells assessed as inhibition of forskolin-induced cAMP production treated 15 mins before forskolin challenge measured after 1 hr by HTRF assay; format: functional, cell-based, CHO-K1; in short: as §3
Cannabinoid receptor 2 [6] = target: T3, Cannabinoid receptor 2 (Rattus norvegicus, UniProt Q9QZN9); experiment: Agonist activity at rat CB2 receptor expressed in CHOK1 cells assessed as inhibition of forskolin-induced cAMP production treated 15 mins before forskolin challenge measured after 1 hr by HTRF assay; format: functional, cell-based, CHO-K1; in short: as §3
T3 sequence (Q9QZN9 whole entry): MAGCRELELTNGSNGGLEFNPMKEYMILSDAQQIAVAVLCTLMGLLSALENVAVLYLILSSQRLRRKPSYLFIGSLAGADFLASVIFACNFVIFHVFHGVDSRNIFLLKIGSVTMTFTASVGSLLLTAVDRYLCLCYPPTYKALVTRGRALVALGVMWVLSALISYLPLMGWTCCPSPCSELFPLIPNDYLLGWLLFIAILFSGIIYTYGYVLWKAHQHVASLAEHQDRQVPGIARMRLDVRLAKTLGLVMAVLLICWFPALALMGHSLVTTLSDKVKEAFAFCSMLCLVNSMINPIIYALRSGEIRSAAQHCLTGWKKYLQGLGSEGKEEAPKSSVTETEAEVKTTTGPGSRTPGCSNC

Cannabinoid receptor 1 [7] = target: Cannabinoid receptor 1 (Rattus norvegicus, UniProt P20272); experiment: Agonist activity at rat CB1 receptor expressed in CHOK1 cells assessed as inhibition of forskolin-induced cAMP production treated 15 mins before forskolin challenge measured after 1 hr by HTRF assay; format: functional, cell-based, CHO-K1; in short: as §3
Plasma = experiment: Drug level in rat complete Freund's adjuvant-induced inflammation model plasma at 30 mg/kg, sc; format: ADME, organism-based; design: dose 30 mg/kg, route subcutaneous; conditions: in vivo, read-out: Drug uptake
In short: (§4)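 In the rat CFA hyperalgesia experiments, after 30 mpk subcutaneous dosing, compound levels (nM) were measured in plasma, brain homogenate and cerebrospinal fluid.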

Brain = experiment: Drug level in rat complete Freund's adjuvant-induced inflammation model brain at 30 mg/kg, sc; format: ADME, organism-based; design: dose 30 mg/kg, route subcutaneous; conditions: in vivo, read-out: Drug uptake; in short: as §4
Cerebrospinal fluid = experiment: Drug level in rat complete Freund's adjuvant-induced inflammation model cerebrospinal fluid at 30 mg/kg, sc; format: ADME, organism-based; design: dose 30 mg/kg, route subcutaneous; conditions: in vivo, read-out: Drug uptake; in short: as §4
[8] = target: T4, Cannabinoid receptor 2 (Rattus norvegicus) (UniProt Q9QZN9); experiment: Agonist activity at rat CB2 receptor expressed in CHOK1 cells assessed as inhibition of forskolin-induced cAMP production treated 15 mins before forskolin challenge measured after 1 hr by HTRF assay relative to control; format: functional, cell-based; conditions: CHO-K1; in short: as §1
T4 sequence (whole entry): T3 sequence (Q9QZN9 whole entry)

[9] = target: Cannabinoid receptor 1 (Rattus norvegicus) (UniProt P20272); experiment: Agonist activity at rat CB1 receptor expressed in CHOK1 cells assessed as inhibition of forskolin-induced cAMP production treated 15 mins before forskolin challenge measured after 1 hr by HTRF assay relative to control; format: functional, cell-based; conditions: CHO-K1; in short: as §1
Rattus norvegicus [10] = species: Rattus norvegicus
Homo sapiens = species: Homo sapiens; experiment: Selectivity ratio of IC50 for human CB1 receptor to IC50 for human CB2 receptor
Rattus norvegicus [11] = experiment: Antiinflammatory activity in sc dosed rat assessed as inhibition of complete Freund's adjuvant-induced paw withdrawal threshold after 60 mins; format: functional, organism-based; in short: as §2
[12] = Fraction unbound in rat plasma; format: ADME, cell-free
[13] = Distribution coefficient, log P of the compound; format: physicochemical; conditions: octanol/water
Rattus norvegicus [14] = experiment: Antiinflammatory activity in rat assessed as inhibition of complete Freund's adjuvant-induced paw withdrawal threshold at 10 mg/kg, sc after 60 mins (reference value: 4.8%); format: functional; conditions: 1 h, route subcutaneous; in short: as §2
Rattus norvegicus [15] = experiment: Antiinflammatory activity in rat assessed as inhibition of complete Freund's adjuvant-induced paw withdrawal threshold at 30 mg/kg, sc after 60 mins (reference value: 4.8%); format: functional; conditions: 1 h, route subcutaneous; in short: as §2
Rattus norvegicus [16] = experiment: Antiinflammatory activity in rat assessed as inhibition of complete Freund's adjuvant-induced paw withdrawal threshold at 100 mg/kg, sc after 60 mins (reference value: 4.8%); format: functional; conditions: 1 h, route subcutaneous; in short: as §2
Rattus norvegicus [17] = species: Rattus norvegicus; experiment: animal or person; conditions: sc, 1 h, read-out: INH

T2 sequence (P21554 whole entry): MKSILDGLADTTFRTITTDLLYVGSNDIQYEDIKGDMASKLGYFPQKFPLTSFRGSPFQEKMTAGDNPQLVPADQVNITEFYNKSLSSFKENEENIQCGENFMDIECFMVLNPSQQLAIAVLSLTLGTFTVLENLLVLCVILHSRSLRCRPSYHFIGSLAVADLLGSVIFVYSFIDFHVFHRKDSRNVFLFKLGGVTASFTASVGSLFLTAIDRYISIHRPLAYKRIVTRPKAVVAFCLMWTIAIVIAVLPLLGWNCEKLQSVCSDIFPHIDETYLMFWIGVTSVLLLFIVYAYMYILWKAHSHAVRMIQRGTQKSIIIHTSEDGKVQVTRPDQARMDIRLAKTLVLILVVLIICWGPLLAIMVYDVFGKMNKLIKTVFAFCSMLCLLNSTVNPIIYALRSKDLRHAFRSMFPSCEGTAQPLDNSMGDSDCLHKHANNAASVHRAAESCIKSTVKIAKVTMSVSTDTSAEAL
T1 sequence (P34972 whole entry): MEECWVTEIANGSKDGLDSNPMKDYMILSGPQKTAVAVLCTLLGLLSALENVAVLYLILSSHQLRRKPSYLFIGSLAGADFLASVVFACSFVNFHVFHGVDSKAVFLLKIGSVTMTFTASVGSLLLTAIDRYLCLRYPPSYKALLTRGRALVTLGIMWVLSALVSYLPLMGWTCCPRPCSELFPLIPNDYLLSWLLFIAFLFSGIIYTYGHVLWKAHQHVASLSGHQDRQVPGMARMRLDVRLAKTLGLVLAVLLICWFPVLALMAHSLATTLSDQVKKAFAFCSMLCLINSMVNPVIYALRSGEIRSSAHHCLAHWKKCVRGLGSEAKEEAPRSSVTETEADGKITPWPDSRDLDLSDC
Cannabinoid receptor 1 (Rattus norvegicus, UniProt P20272), sequence (P20272 whole entry): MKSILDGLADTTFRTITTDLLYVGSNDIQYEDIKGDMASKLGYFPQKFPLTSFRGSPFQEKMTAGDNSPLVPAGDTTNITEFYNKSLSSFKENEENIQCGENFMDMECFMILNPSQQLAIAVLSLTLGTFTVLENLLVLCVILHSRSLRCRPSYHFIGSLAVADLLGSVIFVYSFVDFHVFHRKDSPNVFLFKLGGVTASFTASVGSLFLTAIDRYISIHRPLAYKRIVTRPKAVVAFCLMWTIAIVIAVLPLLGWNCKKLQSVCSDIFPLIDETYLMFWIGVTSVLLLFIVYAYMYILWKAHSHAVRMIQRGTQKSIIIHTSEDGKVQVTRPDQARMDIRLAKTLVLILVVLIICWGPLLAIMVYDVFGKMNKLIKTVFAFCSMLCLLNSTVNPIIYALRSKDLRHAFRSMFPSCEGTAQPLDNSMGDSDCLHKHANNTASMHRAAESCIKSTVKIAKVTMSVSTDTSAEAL
Cannabinoid receptor 1 (Rattus norvegicus), sequence (P20272 whole entry): as above

Structure (SMILES): CN1CCOC[C@H]1C(=O)N1CC[C@@](O)(c2ccccc2)[C@@H]2CCCC[C@@H]21
- Emax (Cannabinoid receptor 2 [1]): 101%
- Emax (Cannabinoid receptor 1 [2]): 11%
- inhibition in vivo at 30 mg/kg (Rattus norvegicus [3]): 3.3%
- IC50 (Cannabinoid receptor 2 [4]): 16 nM
- IC50 (Cannabinoid receptor 1 [5]): > 17000 nM
- IC50 (Cannabinoid receptor 2 [6]): 81 nM
- IC50 (Cannabinoid receptor 1 [7]): > 17000 nM
- concentration (Plasma): 6.6 µM
- concentration (Brain): 9.8 µM
- concentration (Cerebrospinal fluid): 1.5 µM
- Emax [8]: 98%
- Emax [9]: 8%
- Papp (Rattus norvegicus [10]): 39 ×10⁻⁶ cm/s

Structure (SMILES): O=C(c1cnc2ccccc2c1)N1CC[C@@](O)(c2ccccc2)[C@@H]2CCCC[C@@H]21 (racemic)
- Emax (Cannabinoid receptor 2 [1]): 96%
- Emax (Cannabinoid receptor 1 [2]): 69%
- IC50 (Cannabinoid receptor 2 [4]): 3.38 nM
- IC50 (Cannabinoid receptor 1 [5]): 1530 nM
- Ratio IC50 (Homo sapiens): 452

Structure (SMILES): Cc1ccc(C(=O)N2CC[C@@](O)(c3ccccc3)[C@@H]3CCCC[C@@H]32)cn1 [listing 1 of 2 here]
- Emax (Cannabinoid receptor 2 [1]): 103%
- Emax (Cannabinoid receptor 1 [2]): 78%
- inhibition (Rattus norvegicus [11]): Dose-dependent effect
- Emax [8]: 119%
- Emax [9]: 94%
- Papp (Rattus norvegicus [10]): 36 ×10⁻⁶ cm/s

Structure (SMILES): Cc1ccc(C(=O)N2CC[C@@](O)(c3ccccc3)[C@@H]3CCCC[C@@H]32)cn1 (racemic)
- IC50 (Cannabinoid receptor 2 [4]): 14 nM
- IC50 (Cannabinoid receptor 1 [5]): > 17000 nM
- fraction unbound [12]: 0.15
- logP [13]: 2.26

Structure (SMILES): O=C(c1ccc2[nH]ccc2c1)N1CC[C@@](O)(c2ccccc2)[C@@H]2CCCC[C@@H]21 (racemic)
- Emax (Cannabinoid receptor 2 [1]): 104%
- Emax (Cannabinoid receptor 1 [2]): 91%
- IC50 (Cannabinoid receptor 2 [4]): 1.4 nM
- IC50 (Cannabinoid receptor 1 [5]): 1000 nM
- Ratio IC50 (Homo sapiens): 716

Structure (SMILES): Cc1ccc(C(=O)N2CC[C@@](O)(c3ccccc3)[C@@H]3CCCC[C@@H]32)cn1 [listing 2 of 2 here]
- IC50 (Cannabinoid receptor 2 [4]): 7.3 nM
- IC50 (Cannabinoid receptor 1 [5]): 5020 nM
- IC50 (Cannabinoid receptor 2 [6]): 6.3 nM
- IC50 (Cannabinoid receptor 1 [7]): 1890 nM
- inhibition in vivo at 10 mg/kg (Rattus norvegicus [14]): 28.2%
- inhibition in vivo at 30 mg/kg (Rattus norvegicus [15]): 53.6%
- inhibition in vivo at 100 mg/kg (Rattus norvegicus [16]): 76.4%
- concentration (Plasma): 4.2 µM
- concentration (Brain): 3.2 µM
- concentration (Cerebrospinal fluid): 0.223 µM

Structure (SMILES): CN1CCOCC1C(=O)N1CC[C@@](O)(c2ccccc2)[C@@H]2CCCC[C@@H]21 (mixture of isomers)
- Emax (Cannabinoid receptor 2 [1]): 100%
- IC50 (Cannabinoid receptor 2 [4]): 30 nM
- IC50 (Cannabinoid receptor 1 [5]): > 17000 nM
- fraction unbound [12]: 0.34
- logP [13]: 2.28

Structure (SMILES): COc1ccc2cc([C@H](C)C(=O)O)ccc2c1 [NAPROXEN]
- inhibition in vivo at 20 mg/kg (Rattus norvegicus [17]): 23.9%

From ChEMBL document CHEMBL1765069, “Decahydroquinoline amides as highly selective CB2 agonists: role of selectivity on in vivo efficacy in a rodent model of analgesia” (Bioorg Med Chem Lett, 2011)
